ChEMBL document CHEMBL1142457, “Bisphosphonated fluoroquinolone esters as osteotropic prodrugs for the prevention of osteomyelitis” (Bioorg Med Chem, 2008)
≈ marks a conversion by molar mass, not a printed value. Calls of active or inactive are those of the source. No cut-off for these calls is given here.

Tests used:
Staphylococcus aureus [1] = experiment: Antibacterial activity against Staphylococcus aureus ATCC 13709 after 24 hrs by microdilution method; assay type: functional; details: ATCC 13709, 24 h
Summary of the method: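 Broth microdilution MIC per CLSI M7-A7 against S. aureus ATCC 13709.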

Bone = experiment: Binding affinity to bone assessed as drug level bound to cattle bone meal powder by fluorescence assay; assay type: tissue-based; parameters: concentration or dose not given beside the values; details: Bos taurus; Bone element
Summary of the method: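 Drug or prodrug was suspended with bone meal powder in PBS and held 1 h at 37 °C to bind, then centrifuged. The pellet was washed three times with PBS, and all supernatants were read by fluorescence (ex/em 280/465 nm). Bound fraction was taken as […] prodrug relative to total input.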

[2] = Stability in phosphate buffer saline assessed as amount of parent drug released from cattle bone meal powder over 24 hrs; assay type: ADME
Summary of the method: (§1)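 Washed bone-powder-bound prodrug was resuspended in PBS or 50% (v/v in PBS) human or rat serum and kept 24 h at 37 °C. The supernatant was extracted with 5 volumes of methanol, centrifuged, dried, redissolved in PBS and read by fluorescence. Release was derived from the difference between bound prodrug and regenerated drug. Identity was checked by CLSI MIC.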

Serum [3] = experiment: Stability in 50% rat serum assessed as amount of parent drug released from cattle bone meal powder over 24 hrs; assay type: ADME, cell-free; summary of the method: as §1
Serum [4] = experiment: Stability in 50% human serum assessed as amount of parent drug released from cattle bone meal powder over 24 hrs; assay type: ADME, cell-free; summary of the method: as §1
Staphylococcus aureus [5] = experiment: Protective effect against Staphylococcus aureus ATCC 13709-induced bone infection in CD rat at 10 mg/kg, iv administered as single dose 2 days before bacterial challenge; assay type: functional, organism-based; parameters: dose 10 mg/kg
Summary of the method: (§2)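 Female CD rats (57–70 days, n = 5/group) received a single IV bolus in 0.9% saline before infection. Under isoflurane, tibiae were injected with 0.05 ml 5% sodium morrhuate, then S. aureus ATCC 13709 (ca. 5 × 10⁵ CFU/rat). At 24 h, tibiae were milled and cultured quantitatively. Read-out was log CFU/g bone (mean, SD; detection limit 2 log), compared by Dunnett or Kruskal–Wallis.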

Staphylococcus aureus [6] = experiment: Protective effect against Staphylococcus aureus ATCC 13709-induced bone infection in CD rat at 10 mg/kg, iv administered as single dose 24 hrs after bacterial challenge; assay type: functional, organism-based; parameters: dose 10 mg/kg
Staphylococcus aureus [7] = experiment: Protective effect against Staphylococcus aureus ATCC 13709-induced bone infection in CD rat at 10 mg/kg, iv administered as single dose
Staphylococcus aureus [8] = experiment: Protective effect against Staphylococcus aureus ATCC 13709-induced bone infection in CD rat at 17.3 mg/kg, iv administered as single dose 2 days before bacterial challenge; assay type: functional, organism-based; parameters: dose 17.3 mg/kg; summary of the method: as §2
Staphylococcus aureus [9] = experiment: Protective effect against Staphylococcus aureus ATCC 13709-induced bone infection in CD rat at 15.8 mg/kg, iv administered as single dose 2 days before bacterial challenge; assay type: functional, organism-based; parameters: dose 15.8 mg/kg; summary of the method: as §2

Row | SMILES | MIC (Staphylococcus aureus [1]) [mg/L] | Activity (Bone) [%] | Activity [2] [%] | Activity (Serum [3]) [%] | Activity (Serum [4]) [%] | Activity (Staphylococcus aureus [5]) | Activity (Staphylococcus aureus [6]) | Activity (Staphylococcus aureus [7]) | Activity (Staphylococcus aureus [8]) | Activity (Staphylococcus aureus [9])
1 | COc1c(N2C[C@@H]3CCCN[C@@H]3C2)c(F)cc2c(=O)c(C(=O)O)cn(C3CC3)c12 [MOXIFLOXACIN] | 0.03 (≈ 0.0747 µM) |  |  |  |  | inactive | inactive | inactive |  | 
2 | COc1c(N2C[C@@H]3CCCN[C@@H]3C2)c(F)cc2c(=O)c(C(=O)OCCCCC(P(=O)(O)O)P(=O)(O)O)cn(C3CC3)c12 | > 4 | 92.7 | 0.01 |  |  |  |  |  |  | 
3 | COc1c(N2C[C@@H]3CCCN[C@@H]3C2)c(F)cc2c(=O)c(C(=O)OCC(=O)Nc3ccc(CC(P(=O)(O)O)P(=O)(O)O)cc3)cn(C3CC3)c12 | > 4 | 97.2 | 0.6 | 1.3 | 1.2 |  |  |  |  | 
4 | COc1c(N2CCNC(C)C2)c(F)cc2c(=O)c(C(=O)OCC(=O)N(C)C(P(=O)(O)O)P(=O)(O)O)cn(C3CC3)c12 (centres undefined) | > 4 | 90.4 | 1.1 | 0.9 | 0.6 |  |  |  |  | 
5 | COc1c(N2C[C@@H]3CCCN[C@@H]3C2)c(F)cc2c(=O)c(C(=O)SCCCC(P(=O)(O)O)P(=O)(O)O)cn(C3CC3)c12 | > 4 | 99.9 | 0.04 | 0.1 | 0.1 |  |  |  |  | 
6 | COc1c(N2C[C@@H]3CCCN[C@@H]3C2)c(F)cc2c(=O)c(C(=O)OCC(=O)NC(P(=O)(O)O)P(=O)(O)O)cn(C3CC3)c12 | > 4 | 98.7 | 1.2 | 1.4 | 1.4 |  |  |  |  | Active
7 | COc1c(N2CCNC(C)C2)c(F)cc2c(=O)c(C(=O)O)cn(C3CC3)c12 (centres undefined) [GATIFLOXACIN] | 0.06 (≈ 0.16 µM) |  |  |  |  | inactive |  | inactive |  | 
8 | COc1c(N2C[C@@H]3CCCN[C@@H]3C2)c(F)cc2c(=O)c(C(=O)OCC(=O)N(C)C(P(=O)(O)O)P(=O)(O)O)cn(C3CC3)c12 | > 4 | 97.3 | 0.3 | 0.7 | 0.8 |  |  |  |  | 
9 | COc1c(N2CCNC(C)C2)c(F)cc2c(=O)c(C(=O)OCC(=O)Nc3ccc(CC(P(=O)(O)O)P(=O)(O)O)cc3)cn(C3CC3)c12 (centres undefined) | > 4 | 88.9 | 0.5 | 0.6 | 0.7 |  |  |  |  | 

More lines, main results first:

Row | MIC (Staphylococcus aureus [1]) [mg/L] | Activity (Bone) [%] | Activity [2] [%] | Activity (Serum [3]) [%] | Activity (Serum [4]) [%] | SMILES | Activity (Staphylococcus aureus [5]) | Activity (Staphylococcus aureus [6]) | Activity (Staphylococcus aureus [7]) | Activity (Staphylococcus aureus [8]) | Activity (Staphylococcus aureus [9])
10 | > 4 | 93.8 |  |  |  | COc1c(N2C[C@@H]3CCCN[C@@H]3C2)c(F)cc2c(=O)c(C(=O)OCCCC(P(=O)(O)O)P(=O)(O)O)cn(C3CC3)c12 |  |  |  |  | 
11 | > 4 | 98.7 | 0.1 | 0.1 | 0.1 | COc1c(N2CCNC(C)C2)c(F)cc2c(=O)c(C(=O)SCCCC(P(=O)(O)O)P(=O)(O)O)cn(C3CC3)c12 (centres undefined) |  |  |  |  | 
12 | > 4 | 91 | 2.7 | 1.3 | 1.6 | COc1c(N2CCNC(C)C2)c(F)cc2c(=O)c(C(=O)OCC(=O)NC(P(=O)(O)O)P(=O)(O)O)cn(C3CC3)c12 (centres undefined) |  |  |  | Active | 
13 | > 4 | 99 | 0.3 | 0.4 | 0.5 | COc1c(N2C[C@@H]3CCCN[C@@H]3C2)c(F)cc2c(=O)c(C(=O)SCC(=O)NC(P(=O)(O)O)P(=O)(O)O)cn(C3CC3)c12 |  |  |  |  | 
14 | > 4 | 92.8 | 0.2 | 0.4 | 0.4 | COc1c(N2CCNC(C)C2)c(F)cc2c(=O)c(C(=O)OCC(=O)NCCCC[C@@H](NC(=O)COC(=O)c3cn(C4CC4)c4c(OC)c(N5CCNC(C)C5)c(F)cc4c3=O)C(=O)NC(P(=O)(O)O)P(=O)(O)O)cn(C3CC3)c12 (some centres undefined) |  |  |  |  | 
15 | > 4 | 79.2 | 0.2 | 0.1 | 0.1 | COc1c(N2CCNC(C)C2)c(F)cc2c(=O)c(C(=O)Oc3ccc(C(P(=O)(O)O)P(=O)(O)O)cc3)cn(C3CC3)c12 (centres undefined) |  |  |  |  | 
